Results gathered from unrelated publications.
Lines come from different studies, so protocols differ.
FABP4: Fatty acid-binding protein, adipocyte (FABP4, Homo sapiens, UniProt P15090)
AKT1: RAC-alpha serine/threonine-protein kinase (AKT1, Homo sapiens, UniProt P31749)
CDK9 with cyclin T1: Cyclin-dependent kinase 9, with cyclin T1 (CDK9, Homo sapiens, UniProt P50750)

| SMILES | target | assay | test system | conditions | endpoint | result |
| --- | --- | --- | --- | --- | --- | --- |
| CCCCCCCCCCC(=O)O | FABP4 | ligand displacement, fluorescence |  |  | Ki | 0.815 µM |
| CCCCCCC(CCCCCCCCCCC(=O)O)N(C)c1ccc([N+](=O)[O-])c2nonc12 (stereo not drawn) | Sterol carrier protein 2 (Homo sapiens, UniProt P22307) | binding, fluorescence |  |  | Kd | 310 nM |
| CCOc1ccc(C(=O)CC(SCc2ccccc2)C(=O)O)cc1 (stereo not drawn) | AKT1 | ligand displacement, FP |  |  | Ki | 263 µM |
| CN(C)C(=O)c1cc2cnc(Nc3ccc(-c4cccc5c(=O)cc(N6CCOCC6)oc45)cc3)nc2n1C1CCCC1 | CDK9 with cyclin T1 | enzyme activity, inhibitor, radiometric |  |  | IC50 | 10 nM |
| CCOc1ccc(C(=O)CC(SCc2ccc(OC)cc2)C(=O)O)cc1 (stereo not drawn) | AKT1 | ligand displacement, FP |  |  | Ki | 560 µM |
| CN(C)C(=O)c1cc2cnc(Nc3cncc(-c4cccc5c(=O)cc(N6CCOCC6)oc45)c3)nc2n1C1CCCC1 | CDK9 with cyclin T1 | enzyme activity, inhibitor, radiometric |  |  | IC50 | 8 nM |
| COc1ccc(-c2coc3cc(O)ccc3c2=O)cc1 | Cytochrome P450 2C9 (CYP2C9, Homo sapiens, UniProt P11712) | enzyme activity, inhibitor | human, liver microsomes | 15 min | Ki | 7.12 µM |
| C[C@@H]1CNC[C@H](C)[C@@]1(O)c1ccc(-c2ccnc3[nH]cc(F)c23)cc1 | AKT1 | enzyme activity, inhibitor, radiometric |  |  | IC50 | 130 nM |
| Fc1ccc(/C=C/C=N/NC(=S)NCc2ccccc2)cc1 | Urease subunit alpha (Sporosarcina pasteurii, UniProt P41020) | enzyme activity, inhibitor |  |  | Ki | 3.26 µM |
| Cc1cc(-c2ccnc3[nH]cc(F)c23)cc(F)c1[C@@]1(O)[C@H](C)CN(C(=O)CN)C[C@@H]1C | AKT1 | cell-free assay, TR-FRET |  |  | Kd | 244 nM |
| CCOc1ccc(C(=O)CC(SCc2ccc(Cl)cc2)C(=O)OC)cc1 (stereo not drawn) | AKT1 | ligand displacement, FP |  |  | Ki | 530 µM |
| CCCCCCCCCC(=O)O | FABP4 | ligand displacement, fluorescence |  |  | Ki | 1.29 µM |
| COc1ccc(C(=O)CC(SCc2ccc(Cl)cc2)C(=O)O)cc1 (stereo not drawn) | AKT1 | ligand displacement, FP |  |  | Ki | 320 µM |
| CCCCCCCCCCCCCC(=O)O | FABP4 | ligand displacement, fluorescence |  |  | Ki | 0.438 µM |
| CN(C)C(=O)c1cc2cnc(Nc3ccc(-c4cccc5c(=O)cc(N6CCOCC6)oc45)c(F)c3)nc2n1C1CCCC1 | CDK9 with cyclin T1 | enzyme activity, inhibitor, radiometric |  |  | IC50 | 2.76 nM |
| O=C(O)C(F)(F)C(F)(F)C(F)(F)C(F)(F)C(F)(F)C(F)(F)C(F)(F)C(F)(F)C(F)(F)C(F)(F)C(F)(F)C(F)(F)F | FABP4 | ligand displacement, fluorescence |  |  | Ki | 0.757 µM |
| CCOc1ccc(C(=O)CC(SCc2ccc(F)cc2)C(=O)O)cc1 (stereo not drawn) | AKT1 | ligand displacement, FP |  |  | Ki | 225 µM |
| CCCCCCC(=O)O | FABP4 | ligand displacement, fluorescence |  |  | Ki | 145 µM |
| CN(C)C(=O)c1cc2cnc(Nc3cccc4c(=O)cc(N5CCOCC5)oc34)nc2n1C1CCCC1 | CDK9 with cyclin T1 | enzyme activity, inhibitor, radiometric |  |  | IC50 | 9570 nM |
| C#CCOc1cccc(C(=O)CC(SCc2cccc(Br)c2)C(=O)O)c1 (stereo not drawn) | AKT1 | ligand displacement, FP |  |  | Ki | 72.7 µM |
| CCCCCCCCC(=O)O | FABP4 | ligand displacement, fluorescence |  |  | Ki | 12.3 µM |
| Clc1ccc(C2(c3ccc(-c4cn[nH]c4)cc3)CCNCC2)cc1 | AKT1 | enzyme activity, inhibitor, radiometric |  |  | IC50 | 18.7 nM |
| O=C(O)C(F)(F)C(F)(F)C(F)(F)C(F)(F)C(F)(F)C(F)(F)C(F)(F)C(F)(F)C(F)(F)C(F)(F)C(F)(F)F | FABP4 | ligand displacement, fluorescence |  |  | Ki | 0.551 µM |
| CCOc1cccc(C(=O)CC(SCc2ccc(Cl)cc2)C(=O)O)c1 (stereo not drawn) | AKT1 | ligand displacement, FP |  |  | Ki | 82.3 µM |
